Structures are written as SMILES.

One data set in a line: Stability of compound in human whole blood assessed as half life. Type of data set: ADME, tissue-based.
Turning to `COC(=O)CCNC(=O)[C@@H]1O[P@](=O)(Oc2ccc(S(F)(F)(F)(F)F)cc2)OCC1(C)C`, the half-life – broadly, how long it takes for the measured level to halve – is 30 min.

Consider `COC(=O)CCNC(=O)[C@@H]1OP(=O)(Oc2ccc(F)cc2)OCC1(C)C` (mixture of isomers), for which the half-life is greater than 60 min.

In the case of `COC(=O)CCNC(=O)[C@@H]1O[P@](=O)(OCOC(=O)c2scnc2C)OCC1(C)C` (relative stereo), the half-life is less than 9.6 min.

As for `COC(=O)CCNC(=O)[C@@H]1O[P@@](=O)(OCOC(=O)c2ccnn2C)OCC1(C)C` (relative stereo), the half-life was greater than 60 min.

Turning to `COC(=O)CCNC(=O)[C@@H]1O[P@](=O)(OCOC(=O)c2cc(C)nn2C)OCC1(C)C` (relative stereo), the half-life was less than 9.6 min.

Take `CC(C)(C)C(=O)OCO[P@@]1(=O)OCC(C)(C)[C@H](C(=O)NCCC(=O)OCCS(C)(=O)=O)O1`: the half-life is less than 9.6 min.

For `COC(=O)CCNC(=O)C1OP(=O)(Oc2ccc(F)cc2)OCC1(C)C` (mixture of isomers), the half-life was greater than 60 min.

As to `COC(=O)CCNC(=O)[C@@H]1O[P@](=O)(OCOC(=O)c2scnc2C(C)(C)C)OCC1(C)C` (relative stereo), the half-life was 26.4 min.

For the molecule `CC(C)(C)C(=O)OCO[P@@]1(=O)OCC(C)(C)[C@H](C(=O)NCCC(=O)OCc2cncs2)O1`, the half-life is less than 9.6 min.

With `CCOC(=O)CCNC(=O)[C@@H]1O[P@@](=O)(OCOC(=O)C(C)(C)C)OCC1(C)C`, the half-life is 16.8 min.

For `CC(C)(C)C(=O)OCO[P@@]1(=O)OCC(C)(C)[C@H](C(=O)NCCC(=O)OC2CCN(Cc3ccccc3)C2)O1` (stereo not given in full), the half-life is 11.4 min.

In the case of `CCc1cc(C(=O)OCO[P@]2(=O)OCC(C)(C)[C@H](C(=O)NCCC(=O)OC)O2)n(C)n1` (relative stereo), the half-life was less than 9.6 min.

`COC(=O)CCNC(=O)[C@@H]1O[P@](=O)(Oc2ccc(C[C@H](N)C(=O)OC)cc2)OCC1(C)C`: the half-life was 30 min.

Take `CC(C)(C)C(=O)OCO[P@@]1(=O)OCC(C)(C)[C@H](C(=O)NCCC(=O)O)O1`: the half-life was greater than 60 min.

Consider `COC(=O)CCNC(=O)[C@@H]1O[P@](=O)(Oc2ccc(C(F)(F)F)cc2)OCC1(C)C`, for which the half-life was greater than 60 min.

With `COC(=O)CCNC(=O)[C@@H]1O[P@](=O)(OCOC(=O)c2ocnc2C)OCC1(C)C`, the half-life was 16.2 min.

On to `COC(=O)CCNC(=O)[C@@H]1O[P@@](=O)(OCOC(=O)c2ccns2)OCC1(C)C` (relative stereo), for which the half-life was less than 9.6 min.

Consider `COC(=O)CCNC(=O)[C@@H]1O[P@](=O)(OCOC(=O)c2ccns2)OCC1(C)C` (relative stereo), for which the half-life is less than 9.6 min.

Consider `COC(=O)CCNC(=O)[C@@H]1O[P@](=O)(OCOC(=O)c2ccnn2C)OCC1(C)C`, for which the half-life was less than 9.6 min.

Take `COC(=O)CCNC(=O)[C@@H]1O[P@@](=O)(OCOC(=O)c2ocnc2C)OCC1(C)C` (relative stereo): the half-life was 31.2 min.

Regarding `COC(=O)CCNC(=O)[C@@H]1O[P@@](=O)(OCOC(=O)c2scnc2C(C)(C)C)OCC1(C)C` (relative stereo), the half-life is greater than 60 min.

Take `CC(C)(C)C(=O)OCO[P@@]1(=O)OCC(C)(C)[C@H](C(=O)NCCC(=O)OCCc2ccccn2)O1`: the half-life was less than 9.6 min.

With `COC(=O)CCNC(=O)[C@@H]1O[P@](=O)(OCOC(=O)c2cc(C(C)(C)C)n[nH]2)OCC1(C)C` (relative stereo), the half-life was less than 9.6 min.

Consider `COC(=O)CCNC(=O)[C@@H]1O[P@@](=O)(OCOC(=O)c2cc(C)nn2C)OCC1(C)C` (relative stereo), for which the half-life is greater than 60 min.

The nature of another data set: Induction of Coenzyme A regeneration in human IMR-32 PANK2 knockdown cells at 50 uM for 24 hrs by HPLC analysis relative to control. Type of data set: functional. Summed up:
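PANK2-knockout neuroblastoma cells were grown in MEM with 10% FBS and 1 µg/mL puromycin and seeded at 0.2×10⁶ cells/well. After 72 h, they were dosed at 50 µM in DMSO (final 0.1%) at 37 °C. Washed, frozen pellets were reconstituted in ammonium acetate (pH 5.1) with internal standard, and free CoA was measured by LC-MS/MS. Intracellular volume was taken as 2 µL/10⁶ cells; results are fold over vehicle-treated cells.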
On to `COC(=O)CCNC(=O)[C@@H]1OP(=O)(OCOC(=O)c2cc(C)nn2C)OCC1(C)C` (mixture of isomers), for which the “fold change (FC)” value is on record as 42.

Take `COC(=O)CCNC(=O)[C@@H]1O[P@](=O)(Oc2ccc(S(F)(F)(F)(F)F)cc2)OCC1(C)C`: the “fold change (FC)” value worked out at 34.

Turning to `COC(=O)CCNC(=O)[C@@H]1OP(=O)(OCOC(=O)c2ccccc2)OCC1(C)C` (mixture of isomers), the “fold change (FC)” value was determined as 278.

`CCCC(=O)OCOP1(=O)OCC(C)(C)[C@H](C(=O)NCCC(=O)OC)O1` (mixture of isomers): the “fold change (FC)” value was 84.

For `COC(=O)CCNC(=O)[C@@H]1OP(=O)(OCOC(=O)C2(C(N)=O)CC2)OCC1(C)C` (mixture of isomers), the “fold change (FC)” value was 12.

For the molecule `COC(=O)CCNC(=O)[C@@H]1OP(=O)(OCOC(=O)c2scnc2C(C)(C)C)OCC1(C)C` (mixture of isomers), the “fold change (FC)” value was 3.

For `CC(C)(C)C(=O)OCO[P@@]1(=O)OCC(C)(C)[C@H](C(=O)NCCC(=O)OCCS(C)(=O)=O)O1`, the “fold change (FC)” value came out at 121.

With `COC(=O)CCNC(=O)[C@@H]1OP(=O)(OCOC(=O)c2ccnn2C)OCC1(C)C` (mixture of isomers), the “fold change (FC)” value came to 58.

For the molecule `CCC(CC)C(=O)OCOP1(=O)OCC(C)(C)[C@H](C(=O)NCCC(=O)OC)O1` (mixture of isomers), the “fold change (FC)” value stood at 369.

As for `COC(=O)CCNC(=O)[C@@H]1O[P@](=O)(OCOC(=O)C(C)(C)C)OCC1(C)C`, the “fold change (FC)” value amounted to 106.

For the molecule `CCc1cc(C(=O)OCOP2(=O)OCC(C)(C)[C@H](C(=O)NCCC(=O)OC)O2)n(C)n1` (mixture of isomers), the “fold change (FC)” value came out at 130.

In the case of `CC(C)(C)C(=O)OCO[P@@]1(=O)OCC(C)(C)[C@H](C(=O)NCCC(=O)OCc2cncs2)O1`, the “fold change (FC)” value amounted to 133.

Turning to `COC(=O)CCNC(=O)[C@@H]1OP(=O)(OCOC(=O)c2cc(C(C)(C)C)n[nH]2)OCC1(C)C` (mixture of isomers), the “fold change (FC)” value is recorded as 85.

On to `CCOC(=O)CCNC(=O)[C@@H]1O[P@@](=O)(OCOC(=O)C(C)(C)C)OCC1(C)C`, for which the “fold change (FC)” value is 85.

On to `CC(C)(C)C(=O)OCO[P@@]1(=O)OCC(C)(C)[C@H](C(=O)NCCC(=O)OC2CCN(Cc3ccccc3)C2)O1` (stereo not given in full), for which the “fold change (FC)” value is 207.

On to `COC(=O)CCNC(=O)[C@@H]1O[P@@](=O)(Oc2ccc(F)cc2)OCC1(C)C`, for which the “fold change (FC)” value came out at 2.

Take `COC(=O)CCNC(=O)[C@@H]1O[P@](=O)(Oc2ccccc2C(=O)OC)OCC1(C)C`: the “fold change (FC)” value was 4.

With `COC(=O)CCNC(=O)[C@@H]1OP(=O)(OCOC(=O)c2ccns2)OCC1(C)C` (mixture of isomers), the “fold change (FC)” value was determined as 37.

As to `COC(=O)CCNC(=O)[C@@H]1O[P@](=O)(Oc2ccc(C[C@H](N)C(=O)OC)cc2)OCC1(C)C`, the “fold change (FC)” value is given as 81.

Regarding `CC(C)(C)C(=O)OCO[P@@]1(=O)OCC(C)(C)[C@H](C(=O)NCCC(=O)O)O1`, the “fold change (FC)” value was determined as 4.

Consider `COC(=O)CCNC(=O)[C@@H]1OP(=O)(OCOC(=O)c2scnc2C)OCC1(C)C` (mixture of isomers), for which the “fold change (FC)” value was determined as 44.

Regarding `COC(=O)CCNC(=O)[C@@H]1O[P@](=O)(Oc2ccc(C(F)(F)F)cc2)OCC1(C)C`, the “fold change (FC)” value was 102.

For the molecule `COC(=O)CCNC(=O)[C@@H]1OP(=O)(OCOC(=O)C(C)C)OCC1(C)C` (mixture of isomers), the “fold change (FC)” value is 92.

On to `COC(=O)CCNC(=O)[C@@H]1OP(=O)(OCOC(=O)c2cncs2)OCC1(C)C` (mixture of isomers), for which the “fold change (FC)” value worked out at 88.

As for `CC(C)(C)C(=O)OCO[P@@]1(=O)OCC(C)(C)[C@H](C(=O)NCCC(=O)OCCc2ccccn2)O1`, the “fold change (FC)” value worked out at 100.

Consider `COC(=O)CCNC(=O)[C@@H]1OP(=O)(OCOC(=O)c2ccncc2)OCC1(C)C` (mixture of isomers), for which the “fold change (FC)” value is 35.

As for `COC(=O)CCNC(=O)[C@@H]1O[P@@](=O)(OC(C)OC(=O)C(C)(C)C)OCC1(C)C` (stereo not given in full), the “fold change (FC)” value stood at 3.

Consider `COC(=O)CCNC(=O)[C@@H]1OP(=O)(OCOC(=O)c2ocnc2C)OCC1(C)C` (mixture of isomers), for which the “fold change (FC)” value was determined as 39.

`COC(=O)CCNC(=O)[C@@H]1O[P@@](=O)(OCOC(=O)C(C)(C)C)OCC1(C)C`: the “fold change (FC)” value was 198.

On to `COC(=O)CCNC(=O)[C@@H]1OP(=O)(OCOC(=O)OC(C)C)OCC1(C)C` (mixture of isomers), for which the “fold change (FC)” value is 199.

As for `COC(=O)CCNC(=O)[C@@H]1OP(=O)(OCOC(=O)c2cnccn2)OCC1(C)C` (mixture of isomers), the “fold change (FC)” value was 77.
